Measurements taken from ChEMBL document CHEMBL2169836 (J Med Chem, 2012).
The source made the active and inactive calls. The rule behind the calls is not given here.

Key:
[1] = target: Voltage-gated inwardly rectifying potassium channel KCNH2 (Homo sapiens, UniProt Q12809); assay: Inhibition of human ERG expressed in HEK 293 cells by PatchXpress assay; format: cell-based, HEK293
[2] = target: T1, Sodium/hydrogen exchanger 1 (Homo sapiens, UniProt P19634); assay: Inhibition of NHE1 in human HT-29 cells assessed as intracellular pH change after 30 mins; format: cell-based
T1 sequence (P19634 whole entry): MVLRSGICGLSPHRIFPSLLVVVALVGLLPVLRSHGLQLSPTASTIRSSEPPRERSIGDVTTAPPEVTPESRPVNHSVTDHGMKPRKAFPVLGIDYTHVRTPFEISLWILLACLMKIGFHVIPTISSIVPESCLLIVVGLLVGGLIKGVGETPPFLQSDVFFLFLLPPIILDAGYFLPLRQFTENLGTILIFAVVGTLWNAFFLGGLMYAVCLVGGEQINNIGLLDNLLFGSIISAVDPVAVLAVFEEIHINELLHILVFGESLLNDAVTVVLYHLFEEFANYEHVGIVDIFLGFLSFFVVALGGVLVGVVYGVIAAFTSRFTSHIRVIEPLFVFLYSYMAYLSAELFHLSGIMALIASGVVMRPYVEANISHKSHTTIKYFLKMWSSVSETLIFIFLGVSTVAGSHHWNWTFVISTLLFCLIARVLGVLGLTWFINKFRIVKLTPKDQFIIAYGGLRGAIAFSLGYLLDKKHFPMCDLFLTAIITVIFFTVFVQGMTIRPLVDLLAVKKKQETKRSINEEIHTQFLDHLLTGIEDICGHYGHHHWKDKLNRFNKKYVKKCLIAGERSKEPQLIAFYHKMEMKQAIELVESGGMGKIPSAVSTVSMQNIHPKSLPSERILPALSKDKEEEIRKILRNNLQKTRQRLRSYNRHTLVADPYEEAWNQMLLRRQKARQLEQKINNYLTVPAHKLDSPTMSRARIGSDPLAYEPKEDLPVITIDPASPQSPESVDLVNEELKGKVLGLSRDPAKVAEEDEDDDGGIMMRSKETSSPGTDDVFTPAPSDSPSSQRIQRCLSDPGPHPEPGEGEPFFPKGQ

Cytochrome P450 3A4 = Cytochrome P450 3A4 (Homo sapiens, UniProt P08684); assay: Inhibition of CYP3A4 in human liver microsomes using 7-benzyloxy-4-(trifluoromethyl)-coumarin as substrate after 30 mins by LC/MS/MS analysis; format: ADME, Microsome
Sequence of Cytochrome P450 3A4 (P08684 whole entry): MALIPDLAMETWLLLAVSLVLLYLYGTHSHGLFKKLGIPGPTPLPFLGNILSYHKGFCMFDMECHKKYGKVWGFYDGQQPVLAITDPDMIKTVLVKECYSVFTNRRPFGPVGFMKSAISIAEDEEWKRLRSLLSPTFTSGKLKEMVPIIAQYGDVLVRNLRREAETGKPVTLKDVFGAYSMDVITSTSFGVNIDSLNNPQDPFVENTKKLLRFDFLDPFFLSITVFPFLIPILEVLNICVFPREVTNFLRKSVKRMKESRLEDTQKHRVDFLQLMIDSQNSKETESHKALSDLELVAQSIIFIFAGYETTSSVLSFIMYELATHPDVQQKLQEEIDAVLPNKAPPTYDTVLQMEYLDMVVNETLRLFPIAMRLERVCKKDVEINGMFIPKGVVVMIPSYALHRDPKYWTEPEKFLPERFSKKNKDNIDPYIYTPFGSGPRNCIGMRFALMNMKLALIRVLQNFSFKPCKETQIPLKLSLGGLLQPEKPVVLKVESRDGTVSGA

[3] = Volume of distribution at steady state in jugular and femoral vein precannulated Sprague-Dawley rat at 1 mg/kg, iv by LC/MS/MS analysis; format: ADME, organism-based; set-up: dose 1 mg/kg, route intravenous; details: in vivo, read-out: Vdss
Rattus norvegicus = assay: Clearance in jugular and femoral vein precannulated Sprague-Dawley rat at 1 mg/kg, iv by LC/MS/MS analysis relative to hepatic blood flow; format: ADME, organism-based, Liver; set-up: dose 1 mg/kg, route intravenous; details: in vivo
Cytochrome P450 2C9 = Cytochrome P450 2C9 (Homo sapiens, UniProt P11712); assay: Inhibition of CYP2C9 in human liver microsomes using 7-methoxy-4-(trifluoromethyl)-coumarin as substrate after 45 mins by LC/MS/MS analysis; format: ADME, Microsome
Sequence of Cytochrome P450 2C9 (P11712 whole entry): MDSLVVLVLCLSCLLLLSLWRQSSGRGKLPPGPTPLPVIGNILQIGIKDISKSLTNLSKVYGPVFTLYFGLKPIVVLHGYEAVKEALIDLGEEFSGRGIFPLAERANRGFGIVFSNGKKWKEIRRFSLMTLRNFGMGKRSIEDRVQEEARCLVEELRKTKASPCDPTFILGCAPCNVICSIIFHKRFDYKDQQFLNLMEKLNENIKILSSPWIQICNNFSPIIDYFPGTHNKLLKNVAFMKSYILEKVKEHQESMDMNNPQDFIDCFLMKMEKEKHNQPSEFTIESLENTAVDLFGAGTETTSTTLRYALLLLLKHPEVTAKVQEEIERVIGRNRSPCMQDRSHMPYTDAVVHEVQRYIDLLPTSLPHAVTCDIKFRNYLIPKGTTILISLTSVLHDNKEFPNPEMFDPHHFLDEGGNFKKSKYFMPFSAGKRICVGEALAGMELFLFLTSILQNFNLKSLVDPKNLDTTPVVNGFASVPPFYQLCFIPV

[4] = Metabolic stability in rat liver microsomes at 1 uM up to 60 mins by LC/MS/MS analysis relative to hepatic blood flow; format: ADME, Microsome; details: read-out: Stability
[5] = Mean resident time in jugular and femoral vein precannulated Sprague-Dawley rat at 1 mg/kg, iv by LC/MS/MS analysis; format: ADME, organism-based; set-up: dose 1 mg/kg, route intravenous; details: in vivo
Cytochrome P450 2C19 = Cytochrome P450 2C19 (Homo sapiens, UniProt P33261); assay: Inhibition of CYP2C19 in human liver microsomes using 7-ethoxy-3-cyanocoumarin as substrate after 45 mins by LC/MS/MS analysis; format: ADME, Microsome
Sequence of Cytochrome P450 2C19 (P33261 whole entry): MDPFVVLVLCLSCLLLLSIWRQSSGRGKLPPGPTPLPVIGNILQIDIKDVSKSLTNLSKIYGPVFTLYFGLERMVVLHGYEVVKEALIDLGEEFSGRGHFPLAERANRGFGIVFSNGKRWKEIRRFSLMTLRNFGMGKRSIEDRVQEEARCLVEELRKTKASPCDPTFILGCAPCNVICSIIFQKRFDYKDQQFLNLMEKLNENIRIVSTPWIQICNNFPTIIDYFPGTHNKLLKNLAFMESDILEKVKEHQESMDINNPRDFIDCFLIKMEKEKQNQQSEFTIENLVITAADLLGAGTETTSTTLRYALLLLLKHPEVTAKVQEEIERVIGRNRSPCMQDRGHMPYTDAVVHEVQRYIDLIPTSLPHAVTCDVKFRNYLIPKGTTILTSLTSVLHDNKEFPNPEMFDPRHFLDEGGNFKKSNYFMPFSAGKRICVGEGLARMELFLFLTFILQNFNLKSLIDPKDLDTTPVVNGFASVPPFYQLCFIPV

[6] = Metabolic stability in human liver microsomes at 1 uM up to 60 mins by LC/MS/MS analysis relative to hepatic blood flow; format: ADME, Microsome; details: read-out: Stability
Cytochrome P450 2D6 = Cytochrome P450 2D6 (Homo sapiens, UniProt P10635); assay: Inhibition of CYP2D6 in human liver microsomes using 3-[2-(N,N-diethyl-N-methylamino)ethyl]-7- methoxy-4-methylcoumarin as substrate after 45 mins by LC/MS/MS analysis; format: ADME, Microsome
Sequence of Cytochrome P450 2D6 (P10635 whole entry): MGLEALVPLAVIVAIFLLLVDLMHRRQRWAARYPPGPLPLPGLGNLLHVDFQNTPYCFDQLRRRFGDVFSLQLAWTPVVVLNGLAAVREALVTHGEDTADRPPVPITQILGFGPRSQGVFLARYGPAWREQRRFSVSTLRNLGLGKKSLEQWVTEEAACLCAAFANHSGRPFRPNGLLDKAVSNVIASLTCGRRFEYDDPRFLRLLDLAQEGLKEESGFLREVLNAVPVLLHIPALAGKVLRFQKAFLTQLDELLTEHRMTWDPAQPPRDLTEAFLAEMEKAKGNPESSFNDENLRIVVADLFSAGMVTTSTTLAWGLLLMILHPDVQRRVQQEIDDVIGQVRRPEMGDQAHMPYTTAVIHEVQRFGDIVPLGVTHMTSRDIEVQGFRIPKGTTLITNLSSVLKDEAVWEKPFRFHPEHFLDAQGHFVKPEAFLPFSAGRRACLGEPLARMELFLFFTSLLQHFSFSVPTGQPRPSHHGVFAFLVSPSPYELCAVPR

[7] = Permeability of the compound by PAMPA; format: ADME; details: read-out: permeability
Outline: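 Donor buffers were set to pH 5.0, 6.2 and 7.4 with NaOH, and ASB7.4 buffer was used as acceptor. Filters (0.45 pore, 125 μm thick) were lipid-coated. A 10 mM DMSO stock was diluted to 41.7 μM in donor buffer. The sandwich was incubated 4 h without stirring. Reference, donor and acceptor concentrations were read in duplicate by UV plate reader, and ratings were assigned from permeation velocity.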

[8] = Oral bioavailability in jugular and femoral vein precannulated Sprague-Dawley rat plasma at 5 mg/kg by LC/MS/MS analysis; format: ADME, organism-based
[9] = Oral bioavailability in overnight fasted Beagle dog at 5 mg/kg; format: ADME, organism-based, Canis lupus familiaris; details: in vivo
Canis familiaris = assay: Clearance in overnight fasted Beagle dog at 1 mg/kg, iv relative to hepatic blood flow; format: ADME, organism-based, Canis lupus familiaris, Liver; set-up: dose 1 mg/kg, route intravenous; details: in vivo
[10] = Mean resident time in overnight fasted Beagle dog at 1 mg/kg, iv; format: ADME, organism-based, Canis lupus familiaris; set-up: dose 1 mg/kg, route intravenous; details: in vivo
[11] = target: T1, Sodium/hydrogen exchanger 1; assay: Inhibition of NHE1 in human HT-29 cells assessed as intracellular pH change after 30 mins in presence of plasma protein; format: cell-based
[12] = target: T2, Sodium/hydrogen exchanger 3 (Homo sapiens) (UniProt P48764); assay: Inhibition of NHE3 transfected in Chinese hamster PS120 assessed as intracellular pH change up to 16 uM; format: cell-based
T2 sequence (whole entry): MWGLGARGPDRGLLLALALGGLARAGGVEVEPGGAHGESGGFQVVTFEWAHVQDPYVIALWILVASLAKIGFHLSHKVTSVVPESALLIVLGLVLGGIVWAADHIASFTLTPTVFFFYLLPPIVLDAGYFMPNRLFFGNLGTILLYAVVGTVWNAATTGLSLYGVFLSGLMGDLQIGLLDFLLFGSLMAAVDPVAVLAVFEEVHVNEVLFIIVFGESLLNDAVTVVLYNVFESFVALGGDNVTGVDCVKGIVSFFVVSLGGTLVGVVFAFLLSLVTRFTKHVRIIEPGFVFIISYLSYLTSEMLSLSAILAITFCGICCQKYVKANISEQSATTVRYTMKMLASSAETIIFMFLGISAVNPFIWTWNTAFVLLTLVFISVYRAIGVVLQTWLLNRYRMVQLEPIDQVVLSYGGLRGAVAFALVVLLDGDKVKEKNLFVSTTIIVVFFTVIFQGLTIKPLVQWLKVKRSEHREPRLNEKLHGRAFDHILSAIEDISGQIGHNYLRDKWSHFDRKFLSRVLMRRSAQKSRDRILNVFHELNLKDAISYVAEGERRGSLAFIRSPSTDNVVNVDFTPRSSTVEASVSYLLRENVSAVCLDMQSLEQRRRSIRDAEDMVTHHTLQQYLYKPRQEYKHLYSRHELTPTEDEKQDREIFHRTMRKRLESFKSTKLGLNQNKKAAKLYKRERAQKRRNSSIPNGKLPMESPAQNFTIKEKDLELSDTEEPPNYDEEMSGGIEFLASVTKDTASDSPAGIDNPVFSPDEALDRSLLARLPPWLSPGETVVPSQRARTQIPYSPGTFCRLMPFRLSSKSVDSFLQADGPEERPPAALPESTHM

[13] = Volume of distribution at steady state in overnight fasted Beagle dog at 1 mg/kg, iv; format: ADME, organism-based, Canis lupus familiaris; set-up: dose 1 mg/kg, route intravenous; details: in vivo, read-out: Vdss

Sequence of Voltage-gated inwardly rectifying potassium channel KCNH2 (Q12809 whole entry): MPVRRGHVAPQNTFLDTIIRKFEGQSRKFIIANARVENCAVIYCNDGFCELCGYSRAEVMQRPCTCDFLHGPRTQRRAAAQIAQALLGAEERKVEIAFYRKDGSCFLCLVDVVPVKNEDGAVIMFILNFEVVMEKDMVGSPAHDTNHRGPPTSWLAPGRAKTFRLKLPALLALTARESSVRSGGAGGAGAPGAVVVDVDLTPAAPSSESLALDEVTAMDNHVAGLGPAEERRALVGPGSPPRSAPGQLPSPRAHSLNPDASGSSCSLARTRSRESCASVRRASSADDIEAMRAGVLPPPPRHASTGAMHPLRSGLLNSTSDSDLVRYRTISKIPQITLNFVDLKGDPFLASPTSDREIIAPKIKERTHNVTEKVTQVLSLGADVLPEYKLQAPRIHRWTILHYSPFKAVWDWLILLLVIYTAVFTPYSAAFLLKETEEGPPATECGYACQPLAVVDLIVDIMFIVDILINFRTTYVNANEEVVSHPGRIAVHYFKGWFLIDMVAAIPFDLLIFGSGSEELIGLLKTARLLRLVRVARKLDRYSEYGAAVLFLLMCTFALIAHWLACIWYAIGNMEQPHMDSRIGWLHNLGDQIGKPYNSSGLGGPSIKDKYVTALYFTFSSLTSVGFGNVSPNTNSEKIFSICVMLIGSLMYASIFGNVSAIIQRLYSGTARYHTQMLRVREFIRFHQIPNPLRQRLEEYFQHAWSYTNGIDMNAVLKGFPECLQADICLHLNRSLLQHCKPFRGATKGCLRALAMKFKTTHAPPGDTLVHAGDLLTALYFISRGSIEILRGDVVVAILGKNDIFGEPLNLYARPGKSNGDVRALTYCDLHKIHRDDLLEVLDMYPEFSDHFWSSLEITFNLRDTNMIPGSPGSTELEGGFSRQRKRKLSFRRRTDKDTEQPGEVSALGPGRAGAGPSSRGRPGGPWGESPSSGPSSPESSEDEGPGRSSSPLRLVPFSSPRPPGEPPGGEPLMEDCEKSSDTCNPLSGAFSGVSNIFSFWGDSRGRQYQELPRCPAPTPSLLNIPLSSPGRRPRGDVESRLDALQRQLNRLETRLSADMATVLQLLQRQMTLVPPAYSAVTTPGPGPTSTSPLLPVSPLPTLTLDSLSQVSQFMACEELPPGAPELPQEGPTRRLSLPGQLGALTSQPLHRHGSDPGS

Compound | IC50 [1] [µM] | IC50 [2] [µM] | IC50 (Cytochrome P450 3A4) [µM] | Vd [3] [L/kg] | CL (Rattus norvegicus) [%] | IC50 (Cytochrome P450 2C9) [µM] | hepatic extraction ratio at 1 h, 1 µM [4] | MRT [5] [h] | IC50 (Cytochrome P450 2C19) [µM] | hepatic extraction ratio at 1 h, 1 µM [6] | IC50 (Cytochrome P450 2D6) [µM] | Papp [7] [×10⁻⁶ cm/s] | bioavailability [8] [%] | bioavailability [9] [%] | CL (Canis familiaris) [%] | MRT [10] [h] | inhibition [11] | inhibition [12] | Vd [13] [L/kg]
CC(=O)N1CCC(c2cc(C)c(C(=O)NC(=N)N)cc2C(F)(F)F)CC1 | 7 | 0.005 |  |  |  |  |  |  |  |  |  |  |  |  |  |  |  |  | 
COCC(=O)N1CCC(c2ccc(C(=O)NC(=N)N)cc2C(F)(F)F)CC1 | > 30 | 0.01 | > 30 | 1.3 | 21 | 25 | 0.36 | 1.4 | 8 | 0.06 | > 30 | ≥ 2 |  |  |  |  |  |  | 
Cn1ccnc1C(=O)N1CCC(c2ccc(C(=O)NC(=N)N)cc2C(F)(F)F)CC1 | > 30 | 0.014 | 26 | 1.4 | 31 | 18 | 0.12 | 1 | 16 | 0.47 | > 30 | ≥ 2 |  |  |  |  |  |  | 
CS(=O)(=O)c1ccc(C(=O)N2CCC(c3ccc(C(=O)NC(=N)N)cc3C(F)(F)F)CC2)cc1 |  | 0.015 |  |  | 66 | > 30 |  |  | > 30 |  | > 30 | < 2 | 15 |  |  |  |  |  | 
N#Cc1cccc(C(=O)N2CCC(c3ccc(C(=O)NC(=N)N)cc3C(F)(F)F)CC2)c1 | > 30 | 0.035 | 22 | 4.9 | 16 | 19 | < 0.056 | 3.3 | 7 | < 0.11 | > 30 | ≥ 2 | 72 | 36 | 18 | 17 |  |  | 
N#Cc1ccc(C(=O)N2CCC(c3ccc(C(=O)NC(=N)N)cc3C(F)(F)F)CC2)cc1 | 4 |  | 11 | 6.5 | 19 | 13 | 0.2 | 8.5 | 15 | < 0.11 | > 30 | ≥ 2 |  |  |  |  |  |  | 
CC(=O)N1CCC(c2cc(C)c(C(=O)NC(=N)N)cc2S(C)(=O)=O)CC1 |  | 0.015 |  | 1 | 47 |  |  | 0.36 |  |  |  |  | 4 |  |  |  |  |  | 
N=C(N)NC(=O)c1cnn(-c2cccc3ncccc23)c1C1CC1 [ZONIPORIDE] |  |  |  | 2.8 | 105 |  |  | 0.6 |  |  |  |  | 5 |  |  |  |  |  | 
Cc1cc(-n2cccc2)c(S(C)(=O)=O)cc1C(=O)NC(=N)N [ENIPORIDE] |  |  |  | 0.5 | 28 |  |  | 0.4 |  |  |  |  | 65 |  |  |  |  |  | 
N=C(N)NC(=O)c1ccc(N2CCCC(NC(=O)c3ccc[nH]3)C2)c(C(F)(F)F)c1 (racemic) |  | 0.172 |  |  |  |  |  |  |  |  |  |  |  |  |  |  | Active |  | 
N=C(N)NC(=O)c1ccc(N2CCC(NC(=O)c3ccc[nH]3)CC2)c(C(F)(F)F)c1 |  | 0.041 |  |  |  |  |  |  |  |  |  |  |  |  |  |  | Active |  | 
N=C(N)NC(=O)c1ccc(N2CCN(C(=O)c3ccc[nH]3)CC2)c(C(F)(F)F)c1 [SABIPORIDE] |  | 0.028 | 7 | 1.3 | 24 |  |  | 1.3 | 9 |  |  |  | 42 |  |  |  |  |  | 
CC(C)c1ccc(C(=O)NC(=N)N)cc1S(C)(=O)=O [CARIPORIDE] |  |  |  | 1.3 | 82 |  |  | 0.4 |  |  |  |  | 37 |  |  |  |  |  | 
CCC(=O)N1CCC(c2ccc(C(=O)NC(=N)N)cc2C(F)(F)F)CC1 |  | 0.011 |  | 1 | 4.4 |  |  | 5.3 |  |  |  | ≥ 2 | 49 | 49 | 8.1 | 14 |  | inactive | 2
CC(C)(C)C(=O)N1CCC(c2ccc(C(=O)NC(=N)N)cc2C(F)(F)F)CC1 |  | 0.072 |  | 1.8 | 29 | 17 |  | 1.5 |  |  | > 30 | ≥ 2 |  |  |  |  |  |  | 
N=C(N)NC(=O)c1ccc(N2CCC(NC(=O)c3ccc[nH]3)C2)c(C(F)(F)F)c1 (racemic) |  | 0.036 |  |  |  |  |  |  |  |  |  |  |  |  |  |  | Active |  | 
